The values that follow come from ChEMBL document CHEMBL1158829, “Oxygenated pimarane diterpenes from Kaempferia marginata” (J Nat Prod, 2005).

The test system of test [1] is Mycobacterium tuberculosis. In words: Antitubercular activity against Mycobacterium tuberculosis H37Ra after 4 days by microplate alamar blue assay. Format: functional. To be noted: 96 h. The procedure, abridged: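 Mycobacterium tuberculosis H37Ra tested by Microplate Alamar Blue Assay, reporting minimum inhibitory concentration (MIC). Rifampicin, kanamycin and isoniazid were the positive controls.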
Background: The colour change of resazurin is a common sign of viable cells or microbes.

In test [2] the test system is Plasmodium falciparum. Description: Antimalarial activity against multidrug-resistant Plasmodium falciparum K1 after 42 hrs by [3H]hypoxanthine uptake. Format: functional, organism-based. The procedure, abridged:
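Plasmodium falciparum K1 (multidrug-resistant) was kept in continuous culture. In vitro activity was quantified with a microculture radioisotope technique.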

In test [3] the test system is Candida albicans. Description: Antifungal activity against Candida albicans ATCC 90028 by XTT assay. Format: functional, organism-based. The procedure, abridged: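 Candida albicans ATCC 90028 tested by a tetrazolium/formazan colorimetric method, with IC50 as the read-out. Amphotericin B served as the positive control and DMSO as the negative control.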
For orientation: Formazan colour is commonly taken as a measure of viable cells.

Structures are written as SMILES. In brackets after ≈: the same amount, converted by molar mass.

What is called MIC is the smallest concentration in the dilution series that meets the test's criterion for growth inhibition. Low values mean a more susceptible organism, high ones a less susceptible organism. `C=C[C@]1(C)C=C2C(=O)C[C@H]3C(C)(C)C[C@H](O)[C@H](O)[C@]3(C)[C@H]2CC1` registered a minimal inhibitory concentration (MIC) in test [1] of more than 100 µg/mL.
A word on the IC50: it is the concentration at which inhibition is half-maximal. The low end stands for greater potency, the high end for weaker potency. For `C=C[C@]1(C)C=C2CC[C@H]3C(C)(C)C[C@H](O)[C@H](O)[C@]3(C)[C@H]2[C@H](O)C1`, the IC50 in test [2] was 8.8 µg/mL (≈ 27.5 µM); in test [3], 17.5 µg/mL (≈ 54.6 µM). Further, the minimal inhibitory concentration (MIC) in test [1] is more than 100 µg/mL.
In test [1], `C=C[C@]1(C)C=C2[C@H](O)C[C@H]3C(C)(C)CC[C@H](O)[C@]3(C)[C@H]2[C@H](O)C1` showed a minimum inhibitory concentration (MIC) of more than 100 µg/mL.
On the same count and under the same terms, with `C=C[C@]1(C)C=C2CC[C@]3(C)[C@](C)(CC[C@H](C(C)=O)[C@]3(C)O)[C@@]2(C)CC1` the figure was 50 µg/mL (≈ 145 µM); with `C=C[C@]1(C)C=C2CC[C@]3(C)[C@](C)(CCC[C@]3(C)O)[C@@]2(C)CC1`, 25 µg/mL (≈ 82.6 µM).
As to `C=C[C@]1(C)C=C2CC[C@H]3C(C)(C)CC[C@H](O)[C@]3(C)[C@H]2[C@H](O)C1`, inhibition in test [2] was half-maximal at 3.2 µg/mL (≈ 10.5 µM) (IC50).
